For assay [1], the system named is HT-29. In words: Cytotoxicity against human HT-29 cells at 16 ug/ml after 24 hrs by MTT assay. It is filed as functional. Summed up:
(§1)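 HT-29 cells grown in McCoy's 5A with 10% FBS and penicillin/streptomycin at 37 °C, 5% CO2. Treated 24 h with 0.64, 1.6, 6.4, 16, 32 or 80 µg/mL (DMSO stock diluted in medium). MTT added, absorbance read at 540 nm. Viability taken relative to untreated control (100%); IC50 calculated. Four wells per concentration, three repeat experiments.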

Assay [2] concerns HT-29. Briefly: Cytotoxicity against human HT-29 cells after 24 hrs by MTT assay. The assay is classed as functional, cell-based. Particulars: HT-29, 24 h. Summed up: as §1
Assay [3] concerns MCF7. Briefly: Cytotoxicity against human MCF7 cells at 16 ug/ml after 24 hrs by MTT assay. It is filed as functional. Summed up: (§2)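 MCF-7 cells grown in DMEM with 1 mM pyruvate, 10 µg/mL insulin, 10% FBS and penicillin/streptomycin at 37 °C, 5% CO2. Exposed 24 h to 0.64–80 µg/mL (DMSO stocks diluted in medium). MTT added, A540 measured. Percent viability relative to untreated cells; IC50 derived. Three experiments with four wells per concentration.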
On the technique in general: Tetrazolium assays rely on reduction of a dye to a coloured formazan, in cell work by metabolically active cells.

The subject of assay [4] is MCF7. Briefly: Cytotoxicity against human MCF7 cells at 6.4 ug/ml after 24 hrs by MTT assay. It is filed as functional. Summed up:
as §2

The test system of assay [5] is HT-29. In words: Cytotoxicity against human HT-29 cells at 1.6 ug/ml after 24 hrs by MTT assay. The assay is classed as functional. Summed up:
as §1

Assay [6] has as its system HT-29. Briefly: Inhibition of DNA synthesis in human HT-29 cells by BrdU incorporation assay. The assay is classed as functional, cell-based. Particulars: TDE = time-dependent effect. Summed up: (§3)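 HT-29 cells (McCoy's 5A, 10% FBS) seeded at 1 × 10^3 cells/mL. Exposed to three concentrations for 24 h and 48 h at 37 °C, with DMSO solvent control. BrdU label for 2 h, then fixation and anti-BrdU-POD for 90 min. Substrate colour read at 492 nm with blank subtracted. Triplicate wells, three experiments.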
Background: Dividing cells build labelled thymidine or BrdU into new DNA.

Assay [7] relates to HT-29. In words: Cytotoxicity against human HT-29 cells at 6.4 ug/ml after 24 hrs by MTT assay. The assay is classed as functional. Summed up:
as §1

The subject of assay [8] is HT-29. In words: Cytotoxicity against human HT-29 cells at 32 ug/ml after 24 hrs by MTT assay. It is filed as functional. Summed up:
as §1

In assay [9] the test system is HT-29. Briefly: Induction of apoptosis in human HT-29 cells assessed as DNA fragmentation after 24 hrs by gel electrophoresis.
For assay [10], the system named is MCF7. Briefly: Cytotoxicity against human MCF7 cells at 1.6 ug/ml after 24 hrs by MTT assay. It is filed as functional. Summed up: as §2
Assay [11] relates to MCF7. In words: Inhibition of DNA synthesis in human MCF7 cells after 48 hrs by BrdU incorporation assay. The assay is classed as functional, cell-based. An outline of the steps:
(§4)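 MCF-7 cells (DMEM, pyruvate, insulin, 10% FBS) seeded at 1 × 10^3 cells/mL. Treated at three concentrations for 24 h or 48 h at 37 °C against DMSO control. Labelled with BrdU for 2 h, fixed, then anti-BrdU-POD for 90 min. Colorimetric substrate read at 492 nm after blank subtraction. Triplicate wells, repeated three times.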

Assay [12] relates to HT-29. In words: Inhibition of DNA synthesis in human HT-29 cells after 48 hrs by BrdU incorporation assay. It is filed as functional, cell-based. An outline of the steps: as §3
In assay [13] the test system is HT-29. Briefly: Cytotoxicity against human HT-29 cells at 80 ug/ml after 24 hrs by MTT assay. It is filed as functional. Summed up: as §1
Assay [14] has as its system MCF7. Briefly: Cytotoxicity against human MCF7 cells at 0.64 ug/ml after 24 hrs by MTT assay. The assay is classed as functional. An outline of the steps:
as §2

Assay [15] concerns MCF7. Briefly: Inhibition of DNA synthesis in human MCF7 cells by BrdU incorporation assay. It is filed as functional, cell-based. As to conditions: TDE = time-dependent effect. An outline of the steps:
as §4

Assay [16] deals with MCF7. Briefly: Cytotoxicity against human MCF7 cells at 32 ug/ml after 24 hrs by MTT assay. It is filed as functional. Summed up:
as §2

For assay [17], the system named is MCF7. Briefly: Cytotoxicity against human MCF7 cells after 24 hrs by MTT assay. The assay is classed as functional, cell-based. As to conditions: MCF7, 24 h. Summed up:
as §2

The test system of assay [18] is HT-29. In words: Cytotoxicity against human HT-29 cells at 0.64 ug/ml after 24 hrs by MTT assay. It is filed as functional. Summed up: as §1
The test system of assay [19] is MCF7. Briefly: Cytotoxicity against human MCF7 cells at 80 ug/ml after 24 hrs by MTT assay. It is filed as functional. Summed up: as §2

The structures appear in SMILES notation. ≈ marks a conversion by molar mass, not a printed value. Calls of active or inactive are those of the source. The calls are words filed in the database; no cut-off is given here.

In ChEMBL document CHEMBL1208663, “Synthesis of 2-substituted-N-[4-(1-methyl-4,5-diphenyl-1H-imidazole-2-yl)phenyl]acetamide derivatives and evaluation of their anticancer activity” (Eur J Med Chem, 2010) one finds Activity, IC50 and inhibition data, which are given here for three compounds.

Broadly, the IC50 is the point on the concentration scale where inhibition reaches its midpoint. As to `Cc1nnc(SCC(=O)Nc2ccc(-c3nc(-c4ccccc4)c(-c4ccccc4)n3C)cc2)s1`, the Activity came to 83.3% in assay [1]; 74.9% in assay [3]; 67.8% in assay [4]; 39.9% in [5]; 73% in [7]; 87.1% in assay [8]. Besides, the Activity in assay [10] came out at 37.5%; in assay [13] it was 90.5%; in assay [14], 35.1%; in [16] it was 83.4%; in assay [18], 34.8%; in assay [19], 85.2%. Moreover, the IC50 in assay [2] was determined as 2.7 µg/mL (≈ 5.43 µM); in assay [17], 3.2 µg/mL (≈ 6.43 µM). For the same compound, the inhibition entry in assay [6] is “tde”; in assay [11] it was “Dose-dependent effect”; in assay [12] it was “Dose-dependent effect”; in [15], “tde”. For the same compound, the outcome in assay [9] was Active.

In the case of `Cn1c(-c2ccc(NC(=O)CSc3nc4ccccc4o3)cc2)nc(-c2ccccc2)c1-c1ccccc1`, the Activity in assay [1] was found to be 56.2%; in assay [3], 56%; in assay [4] it was 42.3%; in [5], 41%; in [7], 44.9%; in assay [8] it was 79.3%. Besides, the Activity turned out to be 27.4% in assay [10]; 81.5% in assay [13]; 18.7% in assay [14]; 71.5% in [16]; 24.8% in assay [18]; 76.3% in assay [19]. Moreover, the IC50 turned out to be 11 µg/mL (≈ 21.3 µM) in assay [2] and 11.2 µg/mL (≈ 21.7 µM) in [17]. In addition, the inhibition entry in assay [6] was “tde”; in assay [11], “Dose-dependent effect”; in [12] it was “Dose-dependent effect”; in assay [15], “tde”. The outcome in assay [9] was inactive.

`Cn1nnnc1SCC(=O)Nc1ccc(-c2nc(-c3ccccc3)c(-c3ccccc3)n2C)cc1`: the Activity in assay [1] was 72.5%; in assay [3] it was 63.7%; in assay [4] it was 55.9%; in [5], 49.8%; in assay [7], 60.6%; in [8] it was 84%. Besides, the Activity is listed as 34.3% in assay [10]; 89% in assay [13]; 21.9% in assay [14]; 77.5% in assay [16]; 38% in [18]; 77.7% in assay [19]. Also, the values for the IC50 in [2] and in [17] were 1.6 µg/mL (≈ 3.32 µM) and 4.5 µg/mL (≈ 9.34 µM), respectively. For the same compound, the inhibition result was “tde” in assay [6], “Dose-dependent effect” in assay [11], “Dose-dependent effect” in assay [12] and “tde” in assay [15]. Further, the outcome in assay [9] was Active.
